ChEMBL document CHEMBL1153849, “Synthesis and biological evaluation of benzenesulfonamide-substituted 4-(6-alkylpyridin-2-yl)-5-(quinoxalin-6-yl)imidazoles as transforming growth factor-beta type 1 receptor kinase inhibitors” (Eur J Med Chem, 2009)

Experiments:
[1] = target: Mitogen-activated protein kinase 14 (Homo sapiens) (UniProt Q16539); experiment: Inhibition of p38alpha MAP kinase at 10 uM; parameters: scale not given: the % may be the effect or the level left
How it was run: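 Radiometric coupled assay. [γ-³²P]ATP and MAPKAP kinase-2 substrate then added, 10 min at 30 °C. Mixture spotted onto P81 phosphocellulose paper, washed with 0.75% phosphoric acid, bound radioactivity counted by liquid scintillation.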

[2] = target: T1, TGF-beta receptor type-1 (Homo sapiens) (UniProt P36897); experiment: Inhibition of human ALK5 activity in human HaCaT cells assessed as p3TP-luciferase reporter activity; type: cell-based
T1 sequence (whole entry): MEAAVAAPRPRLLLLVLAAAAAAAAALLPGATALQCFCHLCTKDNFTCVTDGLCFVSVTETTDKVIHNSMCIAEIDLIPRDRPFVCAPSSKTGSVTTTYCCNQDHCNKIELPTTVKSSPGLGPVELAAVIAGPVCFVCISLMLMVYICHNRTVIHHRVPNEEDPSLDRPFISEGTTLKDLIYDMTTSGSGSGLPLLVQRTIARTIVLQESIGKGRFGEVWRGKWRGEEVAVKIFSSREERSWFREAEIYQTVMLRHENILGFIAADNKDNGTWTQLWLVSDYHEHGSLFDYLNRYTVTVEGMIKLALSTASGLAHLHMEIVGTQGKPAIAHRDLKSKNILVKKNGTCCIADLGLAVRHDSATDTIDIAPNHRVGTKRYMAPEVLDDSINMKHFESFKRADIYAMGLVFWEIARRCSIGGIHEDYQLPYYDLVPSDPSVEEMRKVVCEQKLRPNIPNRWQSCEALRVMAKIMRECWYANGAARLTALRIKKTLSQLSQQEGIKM
How it was run: (§1)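 HaCaT cells seeded at 5 × 10⁴ per well; next day (about 90% confluent) transiently co-transfected with p3TP-Luc or ARE-Luc reporter plus β-galactosidase by lipofection. Inhibitors added 24 h post-transfection, 2 h before stimulation with 5 ng/mL TGF-β for 18–24 h. Luminescence of lysates read. Mean ± SD of three independent experiments run in triplicate, relative to DMSO vehicle control.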

[3] = target: T1, TGF-beta receptor type-1 (Homo sapiens); experiment: Inhibition of human ALK5 activity in human HaCaT cells assessed as ARE-luciferase reporter activity; type: cell-based; conditions: in the assay text read “p3TP-luciferase” for “ARE-luciferase”; how it was run: as §1

Chain of Mitogen-activated protein kinase 14 (Homo sapiens) (Q16539 whole entry): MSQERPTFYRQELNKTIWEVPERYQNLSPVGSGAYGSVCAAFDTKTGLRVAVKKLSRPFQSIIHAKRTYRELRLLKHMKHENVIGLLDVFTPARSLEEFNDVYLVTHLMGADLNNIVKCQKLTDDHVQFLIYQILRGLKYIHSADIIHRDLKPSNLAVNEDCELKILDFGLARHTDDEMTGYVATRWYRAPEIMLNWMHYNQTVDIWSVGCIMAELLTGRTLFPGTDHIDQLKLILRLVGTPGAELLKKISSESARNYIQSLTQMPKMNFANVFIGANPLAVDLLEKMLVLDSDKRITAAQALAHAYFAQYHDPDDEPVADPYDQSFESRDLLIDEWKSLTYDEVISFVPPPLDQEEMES

Activity [1] [%]	Activity [2]	Activity [3]	SMILES
92	Dose-dependent effect	Dose-dependent effect	CCc1cccc(-c2[nH]c(Cc3ccc(S(N)(=O)=O)cc3)nc2-c2ccc3nccnc3c2)n1
89	Dose-dependent effect	Dose-dependent effect	Cc1cccc(-c2[nH]c(Cc3ccc(S(N)(=O)=O)cc3)nc2-c2ccc3nccnc3c2)n1
49			NC(=O)c1ccc(-c2nc(-c3ccccn3)c(-c3ccc4c(c3)OCO4)[nH]2)cc1
98			CC(C)c1cccc(-c2[nH]c(Cc3ccc(S(N)(=O)=O)cc3)nc2-c2ccc3nccnc3c2)n1
97			CCCCc1cccc(-c2[nH]c(CCc3ccc(S(N)(=O)=O)cc3)nc2-c2ccc3nccnc3c2)n1

Further lines, the compound ahead of its results:

SMILES	Activity [1] [%]	Activity [2]	Activity [3]
CCc1cccc(-c2[nH]c(CCc3ccc(S(N)(=O)=O)cc3)nc2-c2ccc3nccnc3c2)n1	96		
NS(=O)(=O)c1ccc(CCc2nc(-c3ccc4nccnc4c3)c(-c3ccccn3)[nH]2)cc1	97		
CCCCc1cccc(-c2[nH]c(Cc3ccc(S(N)(=O)=O)cc3)nc2-c2ccc3nccnc3c2)n1	104		
NS(=O)(=O)c1ccc(Cc2nc(-c3ccc4nccnc4c3)c(-c3ccccn3)[nH]2)cc1	95		
CC(C)c1cccc(-c2[nH]c(CCc3ccc(S(N)(=O)=O)cc3)nc2-c2ccc3nccnc3c2)n1	105		
CCCc1cccc(-c2[nH]c(CCc3ccc(S(N)(=O)=O)cc3)nc2-c2ccc3nccnc3c2)n1	103		
Cc1cccc(-c2[nH]c(CCc3ccc(S(N)(=O)=O)cc3)nc2-c2ccc3nccnc3c2)n1	91		
CCCc1cccc(-c2[nH]c(Cc3ccc(S(N)(=O)=O)cc3)nc2-c2ccc3nccnc3c2)n1	105		
